In article PMC12138107 (Acta Pharmaceutica Sinica. B, 2025):

Test system: L02 cells
Test: In vitro cytotoxicity assay on normal L02 cells
Assay type: cell-based
Conditions: 10 μmol/L, 24 h, CCK8
In short: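 L02 cells grown in DMEM with 10% FBS and 1% penicillin-streptomycin at 37 °C, 5% CO2. Seeded at 5 × 10^3 cells/well, then 24 h before test compound at 10 μmol/L was added for another 24 h. Medium removed, 10% CCK8 added for 1 h at 37 °C. Absorbance read and viability calculated.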

COc1nc(OCc2cccc(-c3ccccc3)c2C)ccc1CNCCNC(C)=O [BMS-202]
Cytotoxicity on normal L02 cells: obvious cytotoxicity
